For experiment [1], the target named is T1, Alpha-2A adrenergic receptor (Homo sapiens, UniProt P08913).
T1 sequence (P08913 whole entry): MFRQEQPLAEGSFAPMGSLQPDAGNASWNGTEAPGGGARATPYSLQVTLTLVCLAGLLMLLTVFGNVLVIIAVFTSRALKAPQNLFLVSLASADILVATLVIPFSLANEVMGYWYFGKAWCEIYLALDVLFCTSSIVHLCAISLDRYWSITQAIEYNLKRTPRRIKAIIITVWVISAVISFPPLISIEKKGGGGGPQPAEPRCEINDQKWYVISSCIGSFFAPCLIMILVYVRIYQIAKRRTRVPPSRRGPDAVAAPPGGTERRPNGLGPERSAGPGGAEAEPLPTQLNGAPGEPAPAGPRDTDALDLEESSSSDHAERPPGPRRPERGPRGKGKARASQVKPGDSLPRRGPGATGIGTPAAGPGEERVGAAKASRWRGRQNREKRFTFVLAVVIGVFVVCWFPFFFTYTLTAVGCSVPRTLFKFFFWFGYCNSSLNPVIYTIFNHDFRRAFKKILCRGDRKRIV
The experiment is described as follows: The compound was tested for binding affinity against Alpha-2A adrenergic receptor from human clones. In a few lines:
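Human α2A-adrenoceptor clone expressed in CHO cells; radioligand binding read out as Ki (nM).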

The target in experiment [2] is T2, Alpha-2B adrenergic receptor (Homo sapiens, UniProt P18089).
T2 sequence (P18089 whole entry): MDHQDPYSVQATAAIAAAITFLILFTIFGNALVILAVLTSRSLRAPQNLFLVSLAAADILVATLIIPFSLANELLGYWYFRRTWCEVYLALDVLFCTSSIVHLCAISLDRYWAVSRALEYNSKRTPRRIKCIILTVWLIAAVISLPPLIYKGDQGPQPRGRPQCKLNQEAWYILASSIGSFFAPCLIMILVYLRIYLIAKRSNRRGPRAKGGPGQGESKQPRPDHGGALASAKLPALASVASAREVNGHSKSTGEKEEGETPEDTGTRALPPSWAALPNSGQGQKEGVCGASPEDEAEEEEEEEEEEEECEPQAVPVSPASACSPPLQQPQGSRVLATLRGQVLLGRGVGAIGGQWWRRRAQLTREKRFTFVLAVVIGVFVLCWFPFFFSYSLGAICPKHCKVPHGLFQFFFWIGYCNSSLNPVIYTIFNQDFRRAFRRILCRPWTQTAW
The experiment is described as follows: Binding affinity against Alpha-2B adrenergic receptor from human clones.

Experiment [3] has as its target T3, Alpha-2C adrenergic receptor (Homo sapiens, UniProt P18825).
T3 sequence (P18825 whole entry): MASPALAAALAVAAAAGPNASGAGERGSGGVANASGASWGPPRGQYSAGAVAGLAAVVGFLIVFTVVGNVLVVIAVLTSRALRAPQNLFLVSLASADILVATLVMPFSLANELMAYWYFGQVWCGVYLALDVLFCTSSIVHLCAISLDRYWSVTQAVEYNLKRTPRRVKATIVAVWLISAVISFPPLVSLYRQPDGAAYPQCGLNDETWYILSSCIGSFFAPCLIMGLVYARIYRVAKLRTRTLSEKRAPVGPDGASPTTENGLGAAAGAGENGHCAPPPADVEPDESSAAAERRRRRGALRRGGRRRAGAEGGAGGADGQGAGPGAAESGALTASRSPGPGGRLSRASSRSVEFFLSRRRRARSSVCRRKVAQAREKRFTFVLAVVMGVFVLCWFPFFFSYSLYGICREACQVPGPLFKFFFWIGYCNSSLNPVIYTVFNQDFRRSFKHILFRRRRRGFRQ
Description: Binding affinity against Alpha-2C adrenergic receptor from human clones.

The target of experiment [4] is T4, Alpha-1D adrenergic receptor (Homo sapiens, UniProt P25100).
T4 sequence (P25100 whole entry): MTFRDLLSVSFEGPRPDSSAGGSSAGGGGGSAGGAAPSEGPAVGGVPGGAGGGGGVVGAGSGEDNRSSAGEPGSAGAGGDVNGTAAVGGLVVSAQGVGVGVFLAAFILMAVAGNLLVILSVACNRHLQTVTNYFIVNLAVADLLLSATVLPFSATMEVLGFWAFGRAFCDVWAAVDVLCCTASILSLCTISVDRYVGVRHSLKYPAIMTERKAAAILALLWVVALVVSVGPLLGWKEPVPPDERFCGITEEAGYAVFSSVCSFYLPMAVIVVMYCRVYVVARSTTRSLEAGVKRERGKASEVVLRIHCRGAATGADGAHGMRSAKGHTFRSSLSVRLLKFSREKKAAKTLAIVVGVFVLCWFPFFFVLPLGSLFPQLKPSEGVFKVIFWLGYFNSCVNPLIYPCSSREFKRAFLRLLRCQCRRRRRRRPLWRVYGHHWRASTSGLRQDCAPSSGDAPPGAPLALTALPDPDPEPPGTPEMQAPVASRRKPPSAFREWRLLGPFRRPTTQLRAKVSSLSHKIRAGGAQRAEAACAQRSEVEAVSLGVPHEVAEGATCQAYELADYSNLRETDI
The experiment is described as follows: Binding affinity against Alpha-1D adrenergic receptor, from human clones.

Experiment [5] addresses T5, Alpha-1D adrenergic receptor (Rattus norvegicus, UniProt P23944).
T5 sequence (P23944 whole entry): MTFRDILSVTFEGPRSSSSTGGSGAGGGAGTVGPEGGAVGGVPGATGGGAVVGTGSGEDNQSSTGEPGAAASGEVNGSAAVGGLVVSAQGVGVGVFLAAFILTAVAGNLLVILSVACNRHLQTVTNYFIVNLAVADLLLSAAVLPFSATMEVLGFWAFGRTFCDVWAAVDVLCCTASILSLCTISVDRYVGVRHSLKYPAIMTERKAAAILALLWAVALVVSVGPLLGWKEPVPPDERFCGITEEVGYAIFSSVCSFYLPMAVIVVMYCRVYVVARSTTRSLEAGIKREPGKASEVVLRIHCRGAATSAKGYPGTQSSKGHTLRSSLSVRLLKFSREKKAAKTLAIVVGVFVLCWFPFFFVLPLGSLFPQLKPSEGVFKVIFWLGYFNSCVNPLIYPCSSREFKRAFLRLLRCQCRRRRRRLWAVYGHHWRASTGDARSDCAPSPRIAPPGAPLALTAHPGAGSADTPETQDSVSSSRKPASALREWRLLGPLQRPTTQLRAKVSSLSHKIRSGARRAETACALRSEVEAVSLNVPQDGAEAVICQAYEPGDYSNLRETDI
Description: Binding affinity against Alpha-1D adrenergic receptor, from rat clones.

Turning to `O=C(NC1CCN(CCc2c[nH]c3ccccc23)CC1)c1ccccc1` [INDORAMIN], the Ki was 2240 nM in experiment [1]; 528 nM in experiment [2]; 476 nM in experiment [3]; 110 nM in experiment [4]; 611 nM in experiment [5].
Turning to `COc1ccccc1N1CCN(CCCNc2c(C)c(=O)n(C)c(=O)n2C)CC1`, the inhibition constant (Ki) in experiment [1] was determined as 612 nM; in experiment [2] it was 406 nM; in experiment [3], 131 nM; in experiment [4] it was 21 nM; in experiment [5] it was 186 nM.
With `COc1cccc(OC)c1OCCNCC1COc2ccccc2O1` (stereo not drawn), the results for the Ki in experiment [2], in experiment [3] and in experiment [5] were 28 nM, 0.8 nM and 1.2 nM, respectively.

Usually Ki stands for the dissociation constant of the complex between target and ligand, obtained from inhibition or displacement.

Source of the values: ChEMBL document CHEMBL1128530, “Alpha- and beta-adrenoceptors: from the gene to the clinic. 1. Molecular biology and adrenoceptor subclassification” (J Med Chem, 1995).
